The values below come from the array DNA melting data of Ke et al. (doi:10.1101/2024.01.08.574731).

Data set [1] in a line: melting temperature; fluorescence melt of hairpins on a sequencing array, two-state fit, raised by 9.35 °C to match UV melts. The settings on record: sodium 0.088 M. An outline of the steps: (§1)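 Cy3 signals were normalised both to pre-quench Cy3 and to control constructs. They came from library hairpins carrying annealed Cy3 and quencher oligos on a sequenced MiSeq flow cell, imaged in 50 mM Na-HEPES pH 8.0, 25 mM NaCl, in 2.5 °C steps up to 60 °C. Bootstrapped two-state fits gave melting temperature and folding enthalpy, and four replicates were combined by inverse variance. Fitted temperatures were then raised by 9.35 °C to match UV melts.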

A short description of data set [2]: folding enthalpy; higher = less favourable; fluorescence melt of hairpins on a sequencing array, two-state fit. The settings on record: sodium 0.088 M. An outline of the steps: as §1

In the case of GTTGTGGGAAACTACGAC ((.((.(....).)).)), in data set [1], the Tm was 33.8 °C. The folding enthalpy in data set [2] is -14.3 kcal/mol.
GTTGTGGGAAACTGCAAC ((((..(....)..)))): the Tm in data set [1] worked out at 39.3 °C. The folding enthalpy in data set [2] was -12.7 kcal/mol.
For GTTGTTACGAAAGTAAAC (((..(((....)))))), the Tm in data set [1] came to 44.2 °C. For the same sequence, the folding enthalpy in data set [2] is -27.2 kcal/mol.
The like results for GTTGTTCGAAAGAAGAAC (((.(((....))).))) were, in that order, 43.3 °C and -27.6 kcal/mol.
For GTTTACCCGAAAGGGAAC (((..(((....)))))), in that order: 26.8 °C and -9.41 kcal/mol.
For GTTTACCGAAAGGTTAAC (((.(((....))).))), the Tm in data set [1] was determined as 43.7 °C. The folding enthalpy in data set [2] was -24.9 kcal/mol.
Consider GTTTACGAAAGTACAAC ((((((....))).))), for which the Tm in data set [1] turned out to be 30.4 °C. Moreover, in data set [2], the folding enthalpy is -11.9 kcal/mol.
With GTTTAGCGAAAGCTGAAC (((.(((....))).))), the Tm in data set [1] was 51.3 °C. For the same sequence, the folding enthalpy in data set [2] was -30.4 kcal/mol.
With GTTTAGGGAAACTTAAAC (((((.(....).))))), the Tm in data set [1] turned out to be 35.5 °C. In data set [2], the folding enthalpy is -15.4 kcal/mol.
The like results for GTTTATCGAAAGATCAAC (((.(((....))).))) were, in that order, 34.6 °C and -22.1 kcal/mol.
In the case of GTTTCACGAAAGTGTAAC (((.(((....))).))), the Tm in data set [1] was determined as 44.7 °C. Besides, the folding enthalpy in data set [2] was -24.6 kcal/mol.
The like results for GTTTCAGGAAACCGAAAC (((((.(....).))))) were, in that order, 37.4 °C and -30 kcal/mol.
Take GTTTCCGAAAGGAAAAC ((((((....))).))): the Tm in data set [1] was determined as 45.1 °C. Further, the folding enthalpy in data set [2] is -16.1 kcal/mol.
On to GTTTCCGAAAGGAAAC ((((((....)))))), for which, in data set [1], the Tm is 67.8 °C. The folding enthalpy in data set [2] is -41.3 kcal/mol.
Turning to GTTTCCGAAAGGACAAC ((((((....))).))), the Tm in data set [1] worked out at 39.6 °C. Moreover, the folding enthalpy in data set [2] was -16.6 kcal/mol.
With GTTTCCGAAAGGAGAAC ((((((....))).))), the Tm in data set [1] was found to be 34.7 °C. For the same sequence, the folding enthalpy in data set [2] is -16.5 kcal/mol.
Turning to GTTTCCGAAAGGATAAC ((((((....))).))), the Tm in data set [1] came to 37.6 °C. In data set [2], the folding enthalpy is -19.8 kcal/mol.
Regarding GTTTCGACGAAAGTCAAC (((..(((....)))))), the Tm in data set [1] came out at 22.9 °C. In addition, the folding enthalpy in data set [2] is -9.58 kcal/mol.
Regarding GTTTCGGGAAACCAAAAC ((((.((....)).)))), the Tm in data set [1] worked out at 35.1 °C. Also, in data set [2], the folding enthalpy is -19.6 kcal/mol.
Turning to GTTTCGGGAAACCGGAAC (((.(((....))).))), in data set [1], the Tm was 49.6 °C. For the same sequence, the folding enthalpy in data set [2] is -35.2 kcal/mol.
For the sequence GTTTCGGGAAACTGAAGC (.(((.(....).))).), the Tm in data set [1] was 37.9 °C. For the same sequence, the folding enthalpy in data set [2] is -11.2 kcal/mol.
Regarding GTTTGACGAAAGTCGAAC (((.(((....))).))), in data set [1], the Tm amounted to 57.8 °C. Moreover, the folding enthalpy in data set [2] is -35 kcal/mol.
Turning to GTTTGAGGAAACCCAAAC (((((.(....).))))), in data set [1], the Tm is 36.8 °C. The folding enthalpy in data set [2] is -30.3 kcal/mol.
GTTTGAGGAAACTCAGAC ((.((((....)))).)): the Tm in data set [1] turned out to be 39 °C. In addition, the folding enthalpy in data set [2] is -23.4 kcal/mol.
In the case of GTTTGAGGAAACTTAGAC ((.(.((....)).).)), the Tm in data set [1] is 32.3 °C. Also, the folding enthalpy in data set [2] was -13.5 kcal/mol.
The like results for GTTTGCACGAAAGTGAAC (((..(((....)))))) were, in that order, 31.2 °C and -13.9 kcal/mol.
Consider GTTTGCCGAAAGGCCAAC (((.(((....))).))), for which the Tm in data set [1] is 41.5 °C. Further, in data set [2], the folding enthalpy was -20.9 kcal/mol.
Consider GTTTGCGAAAGCAATAAC ((((((....)))..))), for which the Tm in data set [1] is 34.5 °C. For the same sequence, the folding enthalpy in data set [2] is -12.6 kcal/mol.
On to GTTTGCGAAAGCAGAAC ((((((....))).))), for which the Tm in data set [1] came out at 44.5 °C. Further, the folding enthalpy in data set [2] was -13.7 kcal/mol.
For the sequence GTTTGCGAAAGCATCAAC ((((((....)))..))), the Tm in data set [1] was 27.2 °C. Also, in data set [2], the folding enthalpy was -8.63 kcal/mol.
With GTTTGCGAAAGCATTAAC ((((((....)))..))), the Tm in data set [1] was found to be 27.3 °C. Further, the folding enthalpy in data set [2] was -12.2 kcal/mol.
For GTTTGGCGAAAGCCCAAC (((.(((....))).))), the Tm in data set [1] was found to be 39.1 °C. For the same sequence, in data set [2], the folding enthalpy is -19.1 kcal/mol.
In the case of GTTTGGGGAAACCCAGAC ((.((((....)))).)), in data set [1], the Tm came out at 44.8 °C. For the same sequence, the folding enthalpy in data set [2] was -26.4 kcal/mol.
The like results for GTTTGGGGAAACTCAAAC (((((.(....).))))) were, in that order, 43.9 °C and -31.7 kcal/mol.
With GTTTGGGGAAACTCGAAC (((.(.(....).).))), in data set [1], the Tm turned out to be 30.8 °C. For the same sequence, the folding enthalpy in data set [2] was -17.6 kcal/mol.
Consider GTTTGTCGAAAGACGAAC (((.(((....))).))), for which the Tm in data set [1] worked out at 53.1 °C. Further, the folding enthalpy in data set [2] was -39 kcal/mol.
As for GTTTGTGGAAACACAAAC (((((((....))))))), in data set [1], the Tm was determined as 58.4 °C. The folding enthalpy in data set [2] is -46.4 kcal/mol.
As for GTTTGTGGAAACGCAAAC (((((.(....).))))), the Tm in data set [1] worked out at 48.4 °C. In data set [2], the folding enthalpy was -36.2 kcal/mol.
For GTTTTAACGAAAGTTAAC (((..(((....)))))), in that order: 27 °C and -14.7 kcal/mol.
For GTTTTATCGAAAGATAAC (((..(((....)))))), in that order: 29.8 °C and -11.4 kcal/mol.
For GTTTTCCCGAAAGGGAAC (((..(((....)))))), in that order: 36.5 °C and -10.7 kcal/mol.
Turning to GTTTTCGAAAGAAACAAC ((((((....)))..))), in data set [1], the Tm stood at 26.6 °C. Also, in data set [2], the folding enthalpy was -11.7 kcal/mol.
With GTTTTCGAAAGAACAAC ((((((....))).))), the Tm in data set [1] was found to be 30.5 °C. Besides, in data set [2], the folding enthalpy is -12.2 kcal/mol.
As to GTTTTCGAAAGAATAAC ((((((....))).))), the Tm in data set [1] was 31.2 °C. For the same sequence, the folding enthalpy in data set [2] was -12.9 kcal/mol.
For GTTTTCGCGAAAGCGAAC (((..(((....)))))), in that order: 40.1 °C and -8.54 kcal/mol.
As for GTTTTCGGAAACGAAAGC (.(((((....))))).), the Tm in data set [1] worked out at 44.4 °C. For the same sequence, the folding enthalpy in data set [2] is -25.9 kcal/mol.
Turning to GTTTTGCCGAAAGGCAAC (((..(((....)))))), in data set [1], the Tm was 36 °C. Besides, the folding enthalpy in data set [2] was -8.44 kcal/mol.
Take GTTTTGCGAAAGCAAAC (((.(((....)))))): the Tm in data set [1] amounted to 46.1 °C. Moreover, in data set [2], the folding enthalpy is -13.8 kcal/mol.
The like results for GTTTTGGAAACAAAAC ((((((....)))))) were, in that order, 49.3 °C and -31.6 kcal/mol.
Turning to GTTTTGGGAAACCAAAAC (((((((....))))))), in data set [1], the Tm was 57.5 °C. The folding enthalpy in data set [2] was -43.5 kcal/mol.
Regarding GTTTTTCCGAAAGGAAAC (((..(((....)))))), the Tm in data set [1] turned out to be 35.1 °C. In data set [2], the folding enthalpy was -13.4 kcal/mol.
The like results for GTTTTTGGAAACAAGAAC (((.(((....))).))) were, in that order, 32.7 °C and -19.6 kcal/mol.
Take TAAGCGAAAGCTTA (((((....))))): the Tm in data set [1] stood at 54.5 °C. Besides, in data set [2], the folding enthalpy is -15 kcal/mol.
Consider TACTGGAAACAGTA (((((....))))), for which the Tm in data set [1] was determined as 36.8 °C. In addition, the folding enthalpy in data set [2] was -15.8 kcal/mol.
Consider TAGGTGAAAACCTA (((((....))))), for which the Tm in data set [1] is 41.1 °C. Moreover, the folding enthalpy in data set [2] was -15.4 kcal/mol.
